The EternaBench riboswitch data

Test system: MS2 coat protein
Assay: apparent Kd, MS2 coat protein; higher = weaker binding; RNA-MaP array; FMN 200 µM where present
Outline: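 The apparent Kd is reported as the median of filtered per-cluster binding-curve fits. To get these curves, designs transcribed by stalled E. coli RNA polymerase on Illumina sequencing-chip clusters were titrated with SNAP-549-labelled MS2 coat protein from 0.7 or 1.5 nM, doubling to 3 µM. Titrations were run without and then with constant ligand in 100 mM Tris-HCl pH 7.5, 80 mM KCl, 4 mM MgCl2, BSA, DTT, yeast tRNA and Tween-20, and green signal was normalised to red-channel RNA signal and control-cluster median Fmax.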

[1] = designed as: OFF switch for flavin mononucleotide, no ligand
[2] = ligand present: flavin mononucleotide, designed as: OFF switch for flavin mononucleotide
[3] = designed as: ON switch for flavin mononucleotide, no ligand
[4] = ligand present: flavin mononucleotide, designed as: ON switch for flavin mononucleotide

CGCACUUAGCGAGGAUAUGUUAAACAUGAGGAUCACCCAUGUGAUUUAGUAUCAAUUUUAGUGAAACAGAAGGCGCUUAGUGCG
apparent Kd [1]: 17.6 nM
apparent Kd [2]: 14.9 nM

CGGAACAUGAGGAUCACCCAUGUAGCUACUUAAAGGUGCUACAGAAGGGACAUUGCGCGUCAUGGUCAGGAUAUGUAGGGCGGA
apparent Kd [3]: 148 nM
apparent Kd [4]: 62.4 nM

CCUAUACAUGAGGAUCACCCAUGUCAGGAUAUGGACAGCUACGUCAUAGGACGUAGCACCAGAAGGGACUGGCA
apparent Kd [1]: 50.1 nM
apparent Kd [2]: 130 nM

UACCGCCGCACGGACGCGUUGAGUCAGGAUAUACAUGAGGAUCACCCAUGUGAAGGCCGGCUCAUGUAGAAGGGACAAGCGUUG
apparent Kd [1]: 6.2 nM
apparent Kd [2]: 7.14 nM

GUCAGCUCGUGAGGAUAUACAACACUGCUUCGGCAGUGUAUUAAGAUCACAUGAGGAUCACCCAUGUAGAAGGGACGAGCUGAU
apparent Kd [1]: 11.8 nM
apparent Kd [2]: 20.7 nM

GCACAUGAUACAGGAUAUGUAUUGGUAUUUAUAUACAGUUAUAUAAUAUUUACAGAAGGGUAUACAUGAGGAUCACCCAUGUGC
apparent Kd [1]: 81.3 nM
apparent Kd [2]: 41.7 nM

CAUUAACAUGAGGAUCACCCAUGUGAGGAUAUGAUAUUACUUGGACAGCUGUGGUCAAUCAGAAGGCACAUCUU
apparent Kd [1]: 27.8 nM
apparent Kd [2]: 32.9 nM

GCUGCAUGCAGAGGAUAUGACACAUGAGGAUCACCCAUGUAAUAAAUGAGAAUUUCGAAUGUAACUCAGAAGGCUGCAUGCAGC
apparent Kd [1]: 54.2 nM
apparent Kd [2]: 186 nM

UCCGAUGUACAUGAGGAUCACCCAUGUCACAUGCCCGUGACACAGGAUAUCCAGGAUAGGCCAAAGGAGAAGGGUGAUCCGCGG
apparent Kd [3]: 64.3 nM
apparent Kd [4]: 94.5 nM

AACAGUAGAGGAUAUACAUGAGGAUCACCCAUGUGAUUAUUACGUGGCGUACCACGAAGUAGAAGGCUACUGGA
apparent Kd [1]: 61 nM
apparent Kd [2]: 203 nM

CUGUCGAUAUCAGGAUAUCGAUUAAUUACAUGAGGAUCACCCAUGUUGACAUGGAAUAUAACUUGCGAGAAGGGAUUACGAUAG
apparent Kd [3]: 28.3 nM
apparent Kd [4]: 22.3 nM

GAUUAGCUUGGAGGAUAUGGUACGGGCAGCUAACCAGAAGGCCAAGAACAUGAGGAUCACCCAUGUGCCGUUGGCCAUGGGAGG
apparent Kd [1]: 37.1 nM
apparent Kd [2]: 13.2 nM

GGUCCAUCAUGAGGAUAUGGCACCUUAUUGGUGCCAGAAGGCAUGUCUCUUGACAUGAGGAUCACCCAUGUAAUAAAUUGGACC
apparent Kd [3]: 915 nM
apparent Kd [4]: 125 nM

GUGCGGGUGCCACAGGAUAUACGUGGAUCGACAUGAGGAUCACCCAUGUAUAUCCUAAUAAUUGCGUAGAAGGGUGGUCAGCCGU
apparent Kd [3]: 845 nM
apparent Kd [4]: 149 nM

UCGCUGCGAGGAUAUACAUGAGGAUCACCCAUGUGCGGGUCCGGGUCUUCGUCCAUUAGUAGAAGGCGCAGUGA
apparent Kd [1]: 122 nM
apparent Kd [2]: 212 nM

CUGAGCUGAGGAUAUACAUGAGGAUCACCCAUGUGUUAGAGCUUGCGUACAGGCAGAUGUAGAAGGCAGUUCGG
apparent Kd [1]: 17.4 nM
apparent Kd [2]: 49.7 nM

GUGCCUAACUAGAAGGCAGUGUGCAAAGCAUUCUGAGGAUAUGGGUUCCGGAAACGGACAUGAGGAUCACCCAUGUGGCACAAA
apparent Kd [3]: 424 nM
apparent Kd [4]: 26.7 nM

UGUCGGAGCAGAGGAUAUUACAUGAGGAUCACCCAUGUAUGAACCAAUAGCUGGAAACAGCAAUGUAAGAAGGUUGCUCCGACA
apparent Kd [1]: 7.29 nM
apparent Kd [2]: 46.7 nM

AACCUAUUACAGAAGGCCAGCUACAUGAGGAUCACCCAUGUCGAGUCAUGGAGGAUAUGUAGUAAUUUGCACGCGGACGAGUAC
apparent Kd [3]: 52.6 nM
apparent Kd [4]: 5.82 nM

AGCGUCGGCACAGGAUAUGAGAUGCCGGCAGACAUGAGGAUCACCCAUGUAAGCGACCCAGGCAGUCAGAAGGGUGAUCGACAA
apparent Kd [3]: 121 nM
apparent Kd [4]: 65 nM

GUCGAAACCAUACUGGUCGACGGUCAGGAUAUACAUGAGGAUCACCCAUGUGCUAUUGAUACUAUGUAGAAGGGACCCACCGCA
apparent Kd [1]: 15.2 nM

UGUCCAUAGCAGAAGGACAUGAAUAAUCAUGAAAACAUGAGGAUCACCCAUGUAGGAUAUGCUAUGGACUAAGAGCGAAAGCUC
apparent Kd [1]: 28.6 nM
apparent Kd [2]: 430 nM

GUGGUGCAUAUACGUGGAUGUACAUGAGGAUCACCCAUGUAAGAGGAUAUGCGGAUACUAGCUCAGCAGAAGGCUUACAAAUGA
apparent Kd [1]: 30.3 nM
apparent Kd [2]: 240 nM

CUUUUGUGAGGAUAUCAGUAUUAAAUAAAUAAAAUUACUACUGAGAAGGCACAUGAGGAUCACCCAUGUUCCUC
apparent Kd [1]: 33.4 nM
apparent Kd [2]: 201 nM

UGUGCGUUGAUCUUCGAUCGUUGUACAUGAGGAUCACCCAUGUAGGAUAUUCUAAGACGCAGAUAGGAGAAGGACAUUGGUAUU
apparent Kd [1]: 10.6 nM
apparent Kd [2]: 19.4 nM

CUGGAUCACGCAGGAUAUUACAUGAGGAUCACCCAUGUCAGGACUGCAAUAUCGUCUCCUCGUUGUGAGAAGGGCGGAAUCAUU
apparent Kd [1]: 14.6 nM
apparent Kd [2]: 26.3 nM

CUGCUCGUAGAGAAGGCGUGGGCACAUGAGGAUCACCCAUGUCGCAGUACGAGGAUAUUUGCCGGCCCGCCCAAAAUGGCGCGA
apparent Kd [3]: 220 nM
apparent Kd [4]: 96.2 nM

ACGUUUAAUACAGGAUAUGUUCUUAUACUAUACAUUGCUUAUUACUUAAUUACAGAAGGGUAUAACAUGAGGAUCACCCAUGUA
apparent Kd [3]: 108 nM
apparent Kd [4]: 63.2 nM

GGGCCCGGUGUGAGGAUAUGCUCGGGUAAACUCGGGCAGAAGGCACAUGAGGAUCACCCAUGUAAGCCGGGCCC
apparent Kd [1]: 13.8 nM
apparent Kd [2]: 14.6 nM

AAAUGGAACUAAGGAUAUCUGUAUUUUGUUGAAACAUGAGGAUCACCCAUGUUCAUGAAAUUAUAGGAGAAGGUAGAUCCAUAA
apparent Kd [3]: 4.51 nM
apparent Kd [4]: 4.6 nM

AUGGAUAUCACAGGAUAUGCCAGGGAUACCCUGGCAGAAGGGUGAUCCAUCCUAUGUAAAUACAUGAGGAUCACCCAUGUGUCC
apparent Kd [3]: 51.7 nM
apparent Kd [4]: 43.6 nM

AUCGGCAACACCAUGGUGGAUCCUGAGGAUAUGAAAAGCUACAUGAGGAUCACCCAUGUCCCGCGUCAGAAGGCAGGUUUGAUC
apparent Kd [3]: 138 nM
apparent Kd [4]: 17 nM

UGCUUCGUGUAAGGAUAUGCAGCCGUUUCGGCUGCAGAAGGUACUAUAAUACAUGAGGAUCACCCAUGUCUCUCGCUUUGCGGG
apparent Kd [3]: 63.6 nM
apparent Kd [4]: 29.4 nM

UUAUGUAUUGUAGGAUAUCAUAAGUUAUGUAUUAUAAUUGAAAUUUUGUUAUGAGAAGGACAUAUACAUGAGGAUCACCCAUGU
apparent Kd [1]: 16.6 nM
apparent Kd [2]: 14 nM

CGAUAGGACAGAGGAUAUACACAUGAGGAUCACCCAUGUGAUUUCAGCGCGAAAGCGCCAAACAUGUAGAAGGCUGUCCUAUCG
apparent Kd [1]: 25.9 nM
apparent Kd [2]: 10.6 nM

AAUAAACUCACAGGAUAUAGCAUCGUCGUUGCGAACUUAGCGACGACGAUGCUAGAAGGGUGUAUACAUGAGGAUCACCCAUGU
apparent Kd [3]: 23 nM
apparent Kd [4]: 11.2 nM

AUGACAGGCAAAGCGCAACGGCAAACAUGAGGAUCACCCAUGUAGGAUAUGCUACACAAAGUGUAGCAGAAGGACAUACGACGA
apparent Kd [1]: 36.4 nM
apparent Kd [2]: 75.2 nM

AUACAUGAGGAUCACCCAUGUAAUUAAUUAACUAGUAAGAUCUAGGAUAUCAGCUCGAAUAGAGCUGAGAAGGAGAUCACAUGU
apparent Kd [3]: 34 nM
apparent Kd [4]: 15.4 nM

CACGCGAAAAGGAGUACAUGAGGAUCACCCAUGUAGGGUGGGAGAAGGCCGGUCGAGAGGUUUAUGGAGGAUAUUUAGGUGUUG
apparent Kd [3]: 78.8 nM
apparent Kd [4]: 52.5 nM

AAAUUUAACGAAGGAUAUGGUUACAUGAGGAUCACCCAUGUAUAUUUUGUGAUCUUGUUAAAGUACCAGAAGGUCGUAUACAUA
apparent Kd [1]: 173 nM
apparent Kd [2]: 400 nM

GUUUGACAUGAGGAUCACCCAUGUGAGGAUAUACGAGUAGCUGCUAGGUAGUUAGUAUGUAGAAGGUGCGUGUU
apparent Kd [1]: 75.6 nM
apparent Kd [2]: 71 nM

AAGAACUAAGGAUAUACAUGAGGAUCACCCAUGUCUUUUACAUGUUACUGGCCCGCAUGUAGAAGGUAGAAAAG
apparent Kd [1]: 78.6 nM
apparent Kd [2]: 135 nM

GAGCUAUGAGGAUAUGCAUAUAUACGGAUUCGUGUAGUACUACAUGAGGAUCACCCAUGUAGAAGGCGUGGCUG
apparent Kd [1]: 13.4 nM
apparent Kd [2]: 16.7 nM

CGCAGACAUUGGACCUGGUAACAUGAGGAUCACCCAUGUAUCAGAAGGUACUUAUAGAGAUUAAGUAAGGAUAUGAAGUUUGUG
apparent Kd [3]: 5.34 nM
apparent Kd [4]: 6.55 nM

UUUGUUUGCGGAGGAUAUAUAAGUGGAUCACCCAUAGAAGGCCGACAUGAGGAUCACCCAUGUUAGACAUGAGGAUCACCCAUG
apparent Kd [1]: 102 nM
apparent Kd [2]: 140 nM

UUCCCAAGUGCAGGAUAUGCUUCACCGACCUCAGCAGAAGGGCACAUGAGGAUCACCCAUGUGGCAAAAGUACACAGCAAGCUG
apparent Kd [1]: 7.74 nM
apparent Kd [2]: 11 nM

GUGGUACAUGAGGAUCACCCAUGUGUGGGCGCAUGAGGAUAUGUCAGUCCCUGAAGUACGAUAGAAGGCAUGGUGA
apparent Kd [3]: 201 nM
apparent Kd [4]: 302 nM

UUUUACCUAGGAUAUACAUUUUUUUUAUUAUUUUCAUUAUAACAUGAGGAUCACCCAUGUAGAAGGAGGAUUUU
apparent Kd [1]: 28.4 nM
apparent Kd [2]: 33.6 nM

UGUCGGAGCAGAGGAUAUUACAUGAGGAUCACCCAUGUAUGAACCACUAGCUGGAAACAGCAAUGUAAGAAGGCUGCUCCGACA
apparent Kd [1]: 7.43 nM
apparent Kd [2]: 51.8 nM

AUGCUGUCAGGAUAUCGUUAAUUUAGUUGUUUGUAUUAGUUCGAGAAGGGACAUGAGGAUCACCCAUGUUUGUA
apparent Kd [1]: 30.8 nM
apparent Kd [2]: 37.4 nM

AAAAAGUCAGGAUAUGUCAAAAGUCACAAAAGUGACAAAAGACAGAAGGGACAUGAGGAUCACCCAUGUAAAAA
apparent Kd [1]: 29 nM
apparent Kd [2]: 46.4 nM

AGGUACAUCGGAGGAUAUCAUGUAAAUACAUGAGGAUCACCCAUGUCGAUGGAGACAUCGGAGAUUGAGAAGGCCGAUGUACCG
apparent Kd [3]: 152 nM
apparent Kd [4]: 8.62 nM

AAAAAGUGAGGAUAUACGCUGUGGAGUAGACACAACCAGUCGUAGAAGGCACAUGAGGAUCACCCAUGUUCAAA
apparent Kd [1]: 27.2 nM
apparent Kd [2]: 30.1 nM

AAAAUGUGAGGAUAUCCGAAGGCGUCUGAUAGACGAGGCUAGGAGAAGGCACAUGAGGAUCACCCAUGUAAAAA
apparent Kd [1]: 46.6 nM
apparent Kd [2]: 95.1 nM

CCGCUGUGAGGAUAUUAGUAGUAGUCAGAAUAGACUAUUACUGAGAAGGCACAUGAGGAUCACCCAUGUGGCGG
apparent Kd [1]: 22.4 nM
apparent Kd [2]: 31.7 nM
